For series [1], the system named is rat cardio myoblast H9C2 cells. The experiment in a line: Penetration and cytotoxicity in non-malignant immortalized cells. It is filed as cell-based. The note with it: semi-confocal microscopy, 3h incubation; Fig. S2.
For series [2], the system named is MCF-10A cells. The experiment in a line: Uptake of fluorescein labelled peptide, confocal microscopy. The settings on record: 10 μM, confocal fluorescence; Fig. 1d, e. It is filed as cell-based, human. Summed up:
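MCF-10A cells were grown in 1:1 DMEM/Ham's F12 with 5% horse serum, EGF, insulin, hydrocortisone, cholera toxin and pen/strep. They were plated a day ahead at 2 × 10^5 in glass-bottom chamber dishes and exposed to fluorescein-labelled peptide (10 μM) for up to 24 h. Nuclei were stained with Hoechst 33342 and mitochondria with Rhodamine 800, then imaged by confocal microscopy over time. Data: 25 cells per field per time point, n = 5 independent experiments, mean ± SD.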

Series [3] relates to human embryonic kidney 293 HEK cells. Kind of series: Penetration and cytotoxicity in non-malignant immortalized cells. It is filed as cell-based. The settings on record: semi-confocal microscopy, 3h incubation; Fig. S2.
Series [4] has as its system MDA-MB-231 cells. Kind of series: Uptake of fluorescein labelled peptide, confocal microscopy. Type of series: cell-based, human. The note with it: 10 μM, confocal fluorescence, inside cells at 3 and 6 hours; Fig. 1d, e.
Series [5] can be described thus: Body weight of xenograft mice during treatment. It is filed as in vivo. The note with it: 9 doses 5 mg kg−1, Fig. 6c. The method, boiled down: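 MDA-MB-231 cells (3 × 10^6) injected subcutaneously into 7–8-week-old athymic nude (FOXN1NU) mice. Dosing started 28 days after inoculation and ran for 3 weeks: either 6 doses of peptide at 50 μM (0.875 mg kg−1; 17.5 microgram/mouse) or 9 doses of doxorubicin (5 mg kg−1). Body weight and tumour size were tracked throughout.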

No end group written: not given here.

Experimental findings from article PMC9200128 (Chemical Science, 2022) are described below.

With “Fl-NAF-1^44-67: NAF-1^44-67 labelled with fluorescein ({5(6)‑carboxyfluorescein}-FLGVLALLGYLAVRPFLPKKKQQK; UniProt Q8N5K1 44-67, looked up, fragment)”, the “entry of fluorescein-labelled peptide into H9C2 cells” value in series [1] is “no entry”. Moreover, in series [2], the “penetration of fluorescein-labelled peptide into MCF-10A cells” value is on record as “did not permeate normal cells”. Further, the “entry of fluorescein-labelled peptide into 293 HEK cells” value in series [3] is “no entry”. Also, the “penetration of fluorescein-labelled peptide into MDA-MB-231 cells” value in series [4] was “preferentially penetrated MDA-MB-231 cancer cells”.
In the case of `COc1cccc2c1C(=O)c1c(O)c3c(c(O)c1C2=O)C[C@@](O)(C(=O)CO)C[C@@H]3O[C@H]1C[C@H](N)[C@H](O)[C@H](C)O1` [doxorubicin], the “body weight during treatment” value in series [5] is recorded as “severe decrease in body weight”.
